Data taken from ChEMBL document CHEMBL1129588, “Development of potent thrombin receptor antagonist peptides” (J Med Chem, 1996).
Non-standard residues stand in square brackets, D forms with d. Residues, ends and D or L forms follow the SMILES beside them. *: point of attachment. Phe(4-guanidino) = N=C(N)Nc1ccc(C[C@H](N)C(=O)O)cc1; Phe(4-F) = N[C@@H](Cc1ccc(F)cc1)C(=O)O; 1Nal = N[C@@H](Cc1cccc2ccccc12)C(=O)O; Thiophene3carbonyl = O=C(c1ccsc1)*; Tic = O=C(O)[C@@H]1Cc2ccccc2CN1; Thz = O=C(O)[C@@H]1CSCN1; X1 = O=C(c1ccoc1)*; βAla = NCCC(=O)O

Key:
[1] = target: T1, Proteinase-activated receptor 1 (Homo sapiens, UniProt P25116)
T1 sequence (P25116 whole entry): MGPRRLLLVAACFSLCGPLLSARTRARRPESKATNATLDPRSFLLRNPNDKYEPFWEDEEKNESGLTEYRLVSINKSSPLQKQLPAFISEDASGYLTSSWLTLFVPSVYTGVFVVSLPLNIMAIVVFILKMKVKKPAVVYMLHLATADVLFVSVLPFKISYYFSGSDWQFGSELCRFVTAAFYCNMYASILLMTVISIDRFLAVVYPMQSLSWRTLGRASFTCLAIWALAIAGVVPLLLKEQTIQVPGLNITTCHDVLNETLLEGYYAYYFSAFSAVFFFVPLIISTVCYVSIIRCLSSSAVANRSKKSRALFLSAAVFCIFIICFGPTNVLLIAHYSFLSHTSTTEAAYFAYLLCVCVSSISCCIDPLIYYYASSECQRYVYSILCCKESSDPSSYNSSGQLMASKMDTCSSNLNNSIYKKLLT

[2] = target: T1, Proteinase-activated receptor 1; test: Concentration of compound required to inhibit agonist ([…], at 3 uM) induced platelet aggregation by 50%;PA=not experimentally achieved; type: functional
Procedure, shortened: (§1)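 Gel-filtered human platelets in a microtiter turbidity aggregation assay, preincubated with test peptide and then stimulated with SFLLRNP-NH₂ at 3 μM. […] N is the number of determinations.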

[3] = target: T1, Proteinase-activated receptor 1; test: Effective concentration of compound for stimulation of 50% maximum platelet aggregation; PA=not experimentally achieved; type: functional
Procedure, shortened: (§2)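 Peptides were added alone to gel-filtered human platelets, and aggregation was read by microtiter turbidity. EC₅₀ is the concentration stimulating 50% of maximum aggregation. N is the number of determinations. A peptide is called a partial agonist where maximum aggregation was not reached experimentally.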

[4] = Concentration to stimulate human platelet aggregation; type: functional
Procedure, shortened: as §2

[5] = target: T1, Proteinase-activated receptor 1; test: Concentration of compound required to inhibit agonist ([…], at 3 uM) induced platelet aggregation by 50%; PA=not experimentally achieved; type: functional
Procedure, shortened: as §1

SMILES	IC50 [1]	EC50 [4]	other results
CC(C)C[C@H](NC(=O)[C@H](Cc1ccc(NC(=N)N)cc1)NC(=O)[C@H](Cc1ccc(F)cc1)NC(=O)c1ccoc1)C(=O)N[C@@H](CCCN=C(N)N)C(N)=O (X1-[Phe(4-F)][Phe(4-guanidino)]LR-NH2)	29 nM	–	EC50 [2]: Not Active
CC(C)C[C@H](NC(=O)[C@H](Cc1ccc(NC(=N)N)cc1)NC(=O)[C@H](Cc1ccc(F)cc1)NC(=O)c1ccsc1)C(=O)N[C@@H](CCCN=C(N)N)C(N)=O (Thiophene3carbonyl-[Phe(4-F)][Phe(4-guanidino)]LR-NH2)	24 nM	–	EC50 [3]: Not Active
CC(=O)NCCC(=O)N[C@@H](Cc1ccccc1)C(=O)N[C@@H](CC(C)C)C(=O)N[C@@H](CC(C)C)C(=O)N[C@@H](CCCN=C(N)N)C(N)=O (Ac-[βAla]FLLR-NH2)	–	1800 nM	–
CC(C)C[C@H](NC(=O)[C@H](CC(C)C)NC(=O)[C@H](Cc1ccccc1)NC(=O)[C@@H]1CSCN1)C(=O)N[C@@H](CCCN=C(N)N)C(N)=O (H-[Thz]FLLR-NH2)	–	46000 nM	–
C/C=C/C=C/CC(=O)N(C(C)=O)[C@@H](Cc1ccc(F)cc1)C(=O)N[C@@H](Cc1ccc(NC(=N)N)cc1)C(=O)N[C@@H](CC(C)C)C(=O)N[C@@H](CCCN=C(N)N)C(N)=O	24 nM	–	IC50 [5]: Not Active
CC(C)C[C@H](NC(=O)[C@@H]1Cc2ccccc2CN1C(=O)[C@H](Cc1ccc(F)cc1)NC(=O)[C@@H](N)CO)C(=O)N[C@@H](CCCN=C(N)N)C(N)=O (H-S[Phe(4-F)][Tic]LR-NH2)	–	470 nM	–
CC(C)C[C@H](NC(=O)[C@H](Cc1cccc2ccccc12)NC(=O)[C@H](Cc1ccc(F)cc1)NC(=O)[C@@H](N)CO)C(=O)N[C@@H](CCCN=C(N)N)C(N)=O (H-S[Phe(4-F)][1Nal]LR-NH2)	–	160 nM	–
CC(C)C[C@H](NC(=O)[C@H](CC(C)C)NC(=O)[C@H](Cc1ccc(N)cc1)NC(=O)[C@@H](N)CO)C(=O)N[C@@H](CCCN=C(N)N)C(N)=O	–	18000 nM	–
